# Data published in publication PMC3886125 (Molecular nutrition & food research, 2012).
# Marks after values point to notes of the source that are not given here.
# Legend:
# [1] = Xanthones in tumor tissue; assay type: in vivo, Balb/c nu/nu mice; conditions: for Tumor at 2 weeks, Free / Tumor at 4 weeks, Free / Tumor at 2 weeks, Conjugates / Tumor at 4 weeks, Conjugates: tumor tissue, diet 901 mg/kg xanthones; for Tumor at 2 weeks, Free / Tumor at 2 weeks, Conjugates: 2 weeks after injection of HT-29 cells; for Tumor at 4 weeks, Free / Tumor at 4 weeks, Conjugates: 4 weeks after injection of HT-29 cells; for Share of total xanthones in tumors: tentatively identified; for Tumor at 2 weeks, Conjugates / Tumor at 4 weeks, Conjugates: nd = not detected
# [2] = Xanthones in serum; assay type: in vivo, Balb/c nu/nu mice; conditions: for Identified in serum by HPLC-MS: mice fed diet with α-MG, not detected by HPLC-DAD
# [3] = Xanthones in liver; assay type: in vivo, Balb/c nu/nu mice; conditions: control- and tumor-bearing mice; tentatively identified
# [4] = tested on: β-catenin; assay: β-catenin in tumor tissue homogenates by ELISA; assay type: in vivo, Balb/c nu/nu mice; conditions: mice fed diet with α-MG; 4 weeks after injection of cells; control diet 19.1 ± 1.9
# [5] = tested on: HT-29 cells; assay: HT-29 colon cell xenograft growth in mice fed diet with α-MG; assay type: in vivo, Balb/c nu/nu mice; conditions: diet 900 mg α-MG/kg
# [6] = human subjects after mangosteen juice blend containing 94 mg/mL α-MG; cited from earlier work
# [7] = tested on: BcL-2; assay: BcL-2 in tumor tissue homogenates by ELISA; assay type: in vivo, Balb/c nu/nu mice; conditions: mice fed diet with α-MG; 4 weeks after injection of cells; control diet 17.2 ±0.8
# [8] = tested on: β-catenin; assay: β-catenin content in HT-29 cells by ELISA; assay type: cell-based, human; conditions: 24 h
# How it was run: (§1)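 HT-29 cells were seeded at 2 × 10⁵ cells/well in 6-well dishes. At 70% confluence, monolayers got basal McCoy's medium without or with test compound (6 and 12 µmol/L) for 24 h at 37°C. Cells were washed twice with ice-cold PBS and pelleted (800 × g, 4°C, 10 min), then lysed in ice-cold lysis buffer. Protein was measured with a commercial ELISA kit. Data are means ± SD versus control, compared by Welch's unpaired t-test.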
# [9] = tested on: BcL-2; assay: BcL-2 content in HT-29 cells by ELISA; assay type: cell-based, human; conditions: 24 h
# How it was run: as §1
# [10] = Food intake and body weight of mice fed diet with α-MG; assay type: in vivo, Balb/c nu/nu mice; conditions: 845 mg/kg α-MG (901 mg total xanthones/kg) in the diet
# How it was run: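 Female athymic Balb/c nu/nu mice arrived at 4 weeks of age and were acclimated 4 days on AIN-93G diet. They were randomized (n = 24/group) to γ-irradiated AIN-93G without or with a nominal 900 mg/kg test compound, given ad libitum; actual diet content was determined by extraction. Food intake, appearance/behaviour and body weight were checked after 3 and 7 days. Groups were compared by one-way ANOVA with Dunnett's post-test.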
# [11] = rats, gastric administration of 20 mg/kg in water containing 2% ethanol plus 2% Tween-80; cited from earlier work
# [12] = 2 weeks after injection of HT-29 cells
# [13] = 4 weeks after injection of HT-29 cells
# [14] = 6 µmol/L, preconfluent HT-29 cells
structure (smiles),measurement,setting,value
COc1c(O)cc2oc3cc4c(c(O)c3c(=O)c2c1CC=C(C)C)C=CC(C)(C)O4 [9-Hydroxycalabaxanthone],"Tumor at 2 weeks, Free",[1],0.22 ± 0.09 ^a) µg/g
same,"Tumor at 4 weeks, Free",[1],0.32 ± 0.11 ^a) µg/g
same,Identified in serum by HPLC-MS,[2],Low concentrations
"COc1cc2oc3cc(O)c(OC)c(CC=C(C)C)c3c(=O)c2c(O)c1CC=C(C)C [β-MG, β-mangostin]",Share of the total xanthones in the liver,[3],approx. 85%
same,Share of total xanthones in tumors,[1]; 2 weeks after injection,41%
same,Phase II conjugates as share of tumor β-MG,[1]; 4 weeks,40%
same,Share of total xanthones in tumors,[1]; 4 weeks after injection,45%
same,"Tumor at 2 weeks, Free",[1],1.54 ± 0.16 ^b) µg/g
same,"Tumor at 2 weeks, Conjugates",[1],not detected
same,"Tumor at 4 weeks, Free",[1],2.68 ± 0.17 ^a) µg/g
same,"Tumor at 4 weeks, Conjugates",[1],1.83 ± 0.17 ^b) µg/g
same,Identified in serum by HPLC-MS,[2],Low concentrations
"COc1c(O)cc2oc3cc(O)c(CC=C(C)C)c(O)c3c(=O)c2c1CC=C(C)C [α-MG, α-mangostin]",Share of tumor α-MG that is conjugated,[1]; 2 weeks postinjection,60%
same,Free and conjugated α-MG concentration in tumor tissue,[1]; 4 weeks postinjection,3.6 ± 0.1
same,Share of tumor α-MG that is conjugated,[1]; 4 weeks postinjection,52%
same,"Tumor at 2 weeks, Free",[1],0.51 ± 0.02 ^b) µg/g
same,"Tumor at 2 weeks, Conjugates",[1],0.76 ± 0.03 ^c) µg/g
same,"Tumor at 4 weeks, Free",[1],1.71 ± 0.06 ^a) µg/g
same,"Tumor at 4 weeks, Conjugates",[1],1.87 ± 0.06 ^a) µg/g
same,β-catenin concentration in tumors,[4],11.2 ± 0.7 pg/mg protein
same,Concentration of conjugated α-MG in serum,[2]; mice with tumors for 2 weeks,1000 ± 100 ng/mL
same,"α-MG in serum, without enzyme treatment (free)",[2]; nontumor-bearing and tumor-bearing mice fed diet with α-MG for 5 weeks,15 ± 1 ng/mL
same,Concentration of total α-MG in serum,"[2]; nontumor-bearing mice, 4 weeks, glucuronidase/sulfatase treated",1900 ± 300 ng/mL
same,Tumor mass less than control diet,[5]; [12],27%
same,Tumor volume less than in mice fed the diet without α-MG,[5]; [12],41%
same,Tumor mass less than control diet,[5]; [13],41%
same,Tumor volume less than in mice fed the diet without α-MG,[5]; [13],36%
same,Cmax of free α-MG in plasma,[6],3.1 µM
same,BcL-2 concentration in tumors,[7],3.9 ± 0.5 pg/mg protein
same,Decrease of β-catenin vs vehicle only,[8]; [14],24 ± 2%
same,Cellular content of β-catenin less than control cultures,"[8]; 12 µmol/L, HT-29 cells",39 ± 3%
same,Decrease of BcL-2 vs vehicle only,[9]; [14],27 ± 3%
same,Cellular content of BcL-2 less than control cultures,"[9]; 12 µmol/L, HT-29 cells",44 ± 4%
same,Body weight,[10],not significantly altered
same,Food intake,[10],not significantly altered
same,Absorption,[11],extremely low
